An excerpt weighted towards active compounds, which were near 1.7% of everything screened.
Rpn11 inh: inhibitors of human proteasome Rpn11. inhibition, % at 20 µM. O00487. hit rate 0.59% among 360,000. AID 588493. human 26S proteasome, Ub4-pepOG fluorescence polarization; 20S core pre-blocked with epoxomicin;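 active = inhibition at 20 µM, scaled to each plate's controls, above about 33%, limit read from the data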
PLC-gamma1 inh: PLC-gamma1 (human) inhibition, primary screen | P19174 | purified PLC-gamma1, fluorogenic substrate, fluorescence | inhibition, % at 12.2 µM | hit rate 0.84% among 370,000; in the data active = inhibition above about 9.5%
UCH37 DUB inh: blocks the human deubiquitinase UCH37 | Q9Y5K5 | purified proteasome/UCH37, Ub-AMC cleavage fluorescence | inhibition, % (concentration not given with the values) | hit rate 0.33% among 330,000 | AID 588478;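 active = mean inhibition over replicate wells above about 20%, limit read from the data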;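 also: 0% = compound-free wells with enzyme and 100% = wells lacking proteasome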
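Material: Human UCH37 enzyme supplied as purified proteasome complex | Schedule: 30 min preincubation with enzyme, 25 min cleavage at room temperature | Detection: AMC fluorescence 355/460 nm | Measure: % inhibition of Ub-AMC cleavage fluorescence | Controls: Wells without proteasome as full block, compound-free enzyme plus substrate as uninhibited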
PLC-beta3 inh: inhibitors of human phospholipase C beta3; hit rate 0.18% among 370,000; Q01970; AID 720704; inhibition, % at 12.2 µM; Purified PLC-beta3, fluorogenic substrate, fluorescence; in the data active = inhibition above about 11%;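 also: 0% = median of compound wells on plate and 100% = full blocker control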
Rpn11 confirm: confirmation of human proteasome Rpn11 inhibitors; purified human 26S proteasome, Ub4-pepOG fluorescence polarization; proteasome pretreated with epoxomicin; shares compounds with Rpn11 inh; hit rate 29% among 1,900; inhibition, % at 20 µM; AID 602318
MMP-2 inh: MMP-2 (human) inhibition counter-screen. shares compounds with Rpn11 inh. recombinant MMP-2, FRET peptide cleavage fluorescence. inhibition, % at 20 µM. hit rate 4% among 1,900. AID 602330;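 also: human MMP-2 activated beforehand with APMA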
Thrombin inh: counter-screen for RPN11 inhibitors: inhibition of bovine thrombin; AID 602333; bovine thrombin cleavage of Ub4-pepOG, fluorescence polarization; hit rate 13% among 1,900; inhibition, % at 20 µM; shares compounds with Rpn11 inh;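 active = mean inhibition at least 40% at 20 µM, or signal 3 deviations below plate average, so some actives read negative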;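 also: plate controls were thrombin with DMSO for no effect and buffer wells lacking thrombin for full effect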
Target sequence (P00735 whole entry, looked up): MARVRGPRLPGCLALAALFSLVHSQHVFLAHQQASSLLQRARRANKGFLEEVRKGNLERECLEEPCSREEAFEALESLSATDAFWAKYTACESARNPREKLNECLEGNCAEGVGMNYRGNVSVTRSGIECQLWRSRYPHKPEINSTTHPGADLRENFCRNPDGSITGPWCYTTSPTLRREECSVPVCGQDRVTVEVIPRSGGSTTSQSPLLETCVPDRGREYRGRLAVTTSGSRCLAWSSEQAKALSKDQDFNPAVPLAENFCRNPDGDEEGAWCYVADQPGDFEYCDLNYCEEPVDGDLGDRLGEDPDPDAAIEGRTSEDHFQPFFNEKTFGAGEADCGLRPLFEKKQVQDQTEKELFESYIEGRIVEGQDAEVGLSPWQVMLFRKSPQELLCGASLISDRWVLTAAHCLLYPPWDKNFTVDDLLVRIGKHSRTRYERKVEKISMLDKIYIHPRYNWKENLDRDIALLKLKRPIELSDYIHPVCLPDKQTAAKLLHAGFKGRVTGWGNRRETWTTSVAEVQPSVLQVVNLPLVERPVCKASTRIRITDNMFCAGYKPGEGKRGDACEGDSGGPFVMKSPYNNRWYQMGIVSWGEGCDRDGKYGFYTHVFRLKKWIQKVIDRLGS
PLCgamma1 ctr: inhibits human PLC-gamma1 in PLC-beta3 counter-screen; shares compounds with PLC-gamma1 inh; inhibition, % at 12.3 µM; AID 743258; purified PLC-gamma1, fluorogenic substrate, fluorescence; hit rate 3.1% among 3,300; in the data active = inhibition above about 9.5%
PLCbeta3 conf: confirmation of human PLC-beta3 inhibitors | shares compounds with PLC-gamma1 inh | purified PLC-beta3, fluorogenic substrate fluorescence | inhibition, % at 12.3 µM | hit rate 1% among 3,300; in the data active = inhibition above about 11%
* hit, by the source's call; · = not tested or not shown. Rule as the data show it, unless noted: active = inhibition above about 40%; inactive = the rest.

SMILES | Rpn11 inh | PLC-gamma1 inh | UCH37 DUB inh | PLC-beta3 inh | PLCgamma1 ctr | PLCbeta3 conf | others
C[C@]12CCC(=O)C=C1CC[C@@H]1C2CC[C@]2(C)C(=O)CCC12 (stereo not given in full) | 0 | 14* | 2 | 4 | -4 | -5
O=C(/C=C/c1ccccc1)c1c(O)n(CCc2ccccc2)c(=O)[nH]c1=O | -1 | -1 | -17 | 2 | · | ·
CCC(C)n1c(O)c(C=NCc2cccnc2)c(=O)[nH]c1=S (stereo not given) | 1 | 2 | 9 | -6 | · | ·
CCCCn1c(=O)c(C=Nc2cccnc2Cl)c(O)n(CCCCl)c1=O | 17 | 2 | -80 | -1 | · | ·
NS(=O)(=O)c1nc[nH]c1[N+](=O)[O-] | -6 | 11* | 6 | -2 | 2 | -5
CC12CC[C@H]3[C@@H](CCC4(O)C[C@H](O)CCC34/C=N/NC(=O)c3ccccc3F)C1(O)CCC2C1=CC(=O)OC1 (stereo not given in full) | -6 | 13* | · | 8 | -9 | -4
O=C1NC(=S)N(c2ccc(Br)cc2)C(=O)/C1=C/N1CCN(C(=O)c2ccco2)CC1 | · | -8 | 0 | -16 | · | ·
O=C(N/N=C/c1c(O)n(CCc2ccccc2)c(=O)[nH]c1=O)c1ccccc1O | 58* | -54 | -10 | -84 | · | · | Rpn11 confirm=62*;MMP-2 inh=-15;Thrombin inh=36
O=C(COc1ccccc1)N1CCN(CC2CC3C=CC2C3)CC1 (stereo not given) | 9 | 16* | 6 | 1 | -5 | 0
CN(C)c1ccc(/C=C2\C(=O)NC(=O)N(CCc3ccc(F)cc3)C2=O)cc1 | 50* | -3 | 7 | -14 | · | · | Rpn11 confirm=10;MMP-2 inh=1;Thrombin inh=-90
CCOc1cccc(N2C(=O)/C(=C/c3ccco3)C(=O)NC2=S)c1 | · | -16 | 7 | -28 | · | ·
O=Cc1c(C(=O)O)n(Cc2ccccc2Cl)c2ccccc12 | -1 | 7 | -1 | 11 | · | ·
COc1cc(/C=C/[N+](=O)[O-])ccc1O | -1 | 1 | 4 | -2 | · | ·
O=C(NN=CC1C(=O)NC(=S)N(c2ccccc2)C1=O)c1cc(Br)c(O)c(Br)c1 (stereo not given) | · | · | -1 | · | · | ·
CCOP(=O)(OCC)c1ccc(O)cc1 | -2 | 3 | -1 | -1 | · | ·
O=C1CC(=O)N(Cc2ccccc2)C(=O)N1 | 14 | 16* | · | 2 | -2 | -2
O=C(N/N=C/c1c(O)n(Cc2ccccc2)c(=O)[nH]c1=O)c1ccccc1O | 14 | -64 | -20 | -80 | · | ·
O=C1NC(=S)N(c2ccccc2)C(=O)/C1=C/c1ccco1 | 76* | 1 | · | -15 | · | · | Rpn11 confirm=90*;MMP-2 inh=61*;Thrombin inh=24
O=C(N/N=C/c1c(O)n(CCc2ccc(F)cc2)c(=O)[nH]c1=O)c1ccncc1 | 12 | -53 | · | -69 | · | ·
CCN1CCN(Cc2cccnc2)CC1 | -1 | 9.7* | 0 | 2 | -6 | -3
O=C(O)c1ccc(-n2c(O)c(/C=C3\C=Nc4ccccc43)c(=O)[nH]c2=O)cc1 | 12 | -4 | · | -6 | · | ·
C=CCn1c(=O)c(C=Nc2cccc([N+](=O)[O-])c2)c(O)n(CCCC)c1=O | 69* | 0 | 7 | -1 | · | · | Rpn11 confirm=46*;MMP-2 inh=-20;Thrombin inh=31
NC(=N[N+](=O)[O-])N1CCN(C(=O)OC2CCCC2)CC1 | · | · | 1 | · | · | ·
O=c1[nH]c(=O)n(Cc2ccco2)c(O)c1C=NCc1ccc2c(c1)OCO2 | 5 | 9.7* | 9 | 5 | -4 | -3
O=c1[nH]c(=S)n(Cc2ccc(F)cc2)c(O)c1C=NCc1cccnc1 | 3 | 11* | 1 | 0 | -1 | 0
O=C(N/N=C/c1c(O)n(CCc2ccc(F)cc2)c(=O)[nH]c1=O)c1ccccc1 | 39* | 4 | -148 | -8 | · | · | Rpn11 confirm=18;MMP-2 inh=-30;Thrombin inh=-16
CC(=O)O[C@@H]1C=C[C@](C)(O)C[C@@H](C)CC=C[C@H]2[C@H](O)[C@@](C)(O)[C@@H](C)[C@H]3[C@H](Cc4ccccc4)NC(=O)[C@@]312 | · | · | 5 | · | · | ·
